Published values of several laboratories.
Lines come from different studies, so protocols differ.
Observed: cell growth or viability

CCn1c(=O)c(-c2cc(NC(=O)Nc3ccccc3)c(F)cc2Br)cc2cnc(NC)cc21  GI50 (32D): > 3000 nM
Cc1cccc2cc(CNCC3(N4CCCC4)COC3)cnc12  viability (U-87 MG; 30 µM; 48 h): 97.7%
COc1ccc(C=NNC(=O)c2sc(Nc3ccccc3)c(C(=O)Nc3ccc(OC)cc3)c2NC(C)=O)cc1  viability (HCT-116; SRB; 0.1 µM; 48 h): 72.5%
COc1ccc2occ(/C=C/c3cc(OC)c(OC)c(OC)c3)c(=O)c2c1  CC50 (HSC-2; MTT; 23 h): 4.2 µM
COc1ccc(NC(=O)c2c(Nc3ccccc3)sc(C#N)c2NC(=O)CNc2ccccc2Cl)cc1  viability (HCT-116; SRB; 10 nM; 48 h): 87.7%
Cc1ccc(C(=O)NCc2ccsc2)cc1C#Cc1cn(C2CCCC2)c2ncnc(N)c12  GI50 (32D): > 1000 nM
CC#CC(=O)N1CC[C@@H](n2cc(-c3ccc(Oc4c(F)cccc4F)cc3)c3c(N)n[nH]c(=O)c32)C1  GI50 (DOHH-2; ATP luminescence; 72 h): 8580 nM
Cc1cn(CC(c2cn(C)c3ccccc23)c2cn(C)c3ccccc23)nn1  inhibition (DH82; MTS; 20 µM; 24 h): 17.9%
COc1ccc(-c2ccc(-c3ccc(C(=N)N)nc3)s2)cc1Cl  GI50 (EKVX; SRB): 1790 nM
COc1ccc(NC(=O)c2c(Nc3ccccc3)sc(C#N)c2NC(=O)CNc2ccccc2[N+](=O)[O-])cc1  viability (HCT-116; SRB; 10 nM; 48 h): 90.4%
CC(C)Cc1nn(C)c(=O)c2c(SCCCO)n(Cc3cc(NCCCCCN)nc4ccccc34)cc12  EC50 (Raji; MTT; 96 h): 55 nM
Cc1ccc(C(=O)NCc2ccsc2)cc1C#Cc1cn(CCN(C)C)c2ncnc(N)c12  GI50 (32D): > 1000 nM
Cn1nnc2c(C(N)=O)ncn2c1=O  EC50 (AGS): 310000 nM
CCOC(=O)c1c(C)ncn1CC(c1cn(C)c2ccc([N+](=O)[O-])cc12)c1cn(C)c2ccc([N+](=O)[O-])cc12  inhibition (DH82; MTS; 200 µM; 72 h): 43%
Clc1ccccc1-c1ccc(CNCC2(N3CCCC3)COC2)o1  viability (U-87 MG; 30 µM; 48 h): 63.6%
CCc1ncn(CC(c2c[nH]c3ccc(C)cc23)c2c[nH]c3ccc(C)cc23)c1C(=O)OC  inhibition (DH82; MTS; 20 µM; 24 h): 6.1%
CCn1cc(C#Cc2cc(C(=O)NCc3ccsc3)ccc2C)c2c(N)ncnc21  GI50 (32D): 23.3 nM
COc1ccc(NC(=O)c2c(Nc3ccccc3)sc(C(=O)NN=Cc3ccc(C)cc3)c2NC(C)=O)cc1  viability (HCT-116; SRB; 100 µM; 48 h): 76.1%
c1ccc(-c2ccc(CNCC3(N4CCCC4)COC3)o2)cc1  viability (U-87 MG; 30 µM; 48 h): 0.534%
COc1ccc(NC(=O)c2c(Nc3ccccc3)sc(C(=O)NN=Cc3ccccc3)c2NC(C)=O)cc1  viability (HCT-116; SRB; 1 µM; 48 h): 77.3%
COc1ccc2occ(/C=C/c3ccc(O)cc3)c(=O)c2c1  CC50 (HSC-2; MTT; 23 h): < 0.39 µM
COc1ccc(NC(=O)c2c(Nc3ccccc3)sc(C#N)c2NC(=O)CNc2ccc(Br)cc2)cc1  viability (HCT-116; SRB; 0.1 µM; 48 h): 80.6%
CC(C)Cc1nn(C)c(=O)c2c(SCCCO)n(Cc3ccc(NCCCCCN)nc3)cc12  EC50 (Raji; MTT; 96 h): 520 nM
COc1ccc(NC(=O)c2c(Nc3ccccc3)sc(C(=O)NN=Cc3ccc(Cl)cc3)c2NC(C)=O)cc1  viability (HCT-116; SRB; 10 µM; 48 h): 61.3%
COc1ccc(/C=C/c2coc3ccc(OC)cc3c2=O)cc1  CC50 (HSC-2; MTT; 6.7 h): 21 µM
CC(C)Cc1nn(C)c(=O)c2c(SCCCO)n(Cc3cnc(NCCCCCN)c4ccccc34)cc12  EC50 (Raji; MTT; 96 h): 24 nM
COc1ccc(-c2ccc(-c3ccc(C(=N)N)nc3)s2)cc1  GI50 (OVCAR-8; SRB): 2120 nM
COc1ccc(NC(=O)c2c(Nc3ccccc3)sc(C(=O)NN=Cc3cc(OC)c(OC)c(OC)c3)c2NC(C)=O)cc1  viability (HCT-116; SRB; 1 µM; 48 h): 78.4%
